According to ChEMBL document CHEMBL2429843 (J Med Chem, 2013):
Active and inactive are the calls of the source. The rule behind the calls is not given here.

Assays:
[1] = target: T1, Histone-lysine N-methyltransferase SETD7 (Homo sapiens) (UniProt Q8WTS6); assay: Inhibition of human SET7/9
T1 sequence (whole entry): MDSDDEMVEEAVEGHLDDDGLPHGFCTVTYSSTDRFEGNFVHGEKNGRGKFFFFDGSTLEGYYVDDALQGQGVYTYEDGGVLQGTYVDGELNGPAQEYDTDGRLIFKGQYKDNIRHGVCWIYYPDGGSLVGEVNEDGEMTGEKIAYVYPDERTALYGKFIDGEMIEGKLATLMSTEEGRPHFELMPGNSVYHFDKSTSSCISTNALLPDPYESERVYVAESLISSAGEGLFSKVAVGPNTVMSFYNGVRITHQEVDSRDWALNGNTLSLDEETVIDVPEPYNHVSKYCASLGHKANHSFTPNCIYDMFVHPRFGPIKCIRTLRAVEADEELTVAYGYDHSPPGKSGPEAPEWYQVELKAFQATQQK

[2] = Inhibition of Staphylococcus aureus TrmD using S-[methyl-3H] adenosyl-L-methionine as substrate assessed as leucine-tRNA methylation after 1 hr by scintillation proximity assay
How it was run: (§1)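 Radiometric SPA: TrmD in 50 mM HEPES pH 7.5 with 5 mM MgCl2 (E. coli and K. pneumoniae 10 nM, S. aureus 10 nM, P. aeruginosa 5 nM, H. influenzae 4 nM in enzyme reagent), mixed 1:1 with a reagent of 0.05 μM [3H]SAM, 2 μM unlabelled SAM and 2 μM synthetic E. coli leucine-tRNA. Compounds are 2-fold serial DMSO dilutions. Incubation is 1 h at room temperature.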

[3] = Inhibition of Escherichia coli TrmD using S-[methyl-3H] adenosyl-L-methionine as substrate assessed as leucine-tRNA methylation after 1 hr by scintillation proximity assay; how it was run: as §1
[4] = Inhibition of Haemophilus influenzae TrmD using S-[methyl-3H] adenosyl-L-methionine as substrate assessed as leucine-tRNA methylation after 1 hr by scintillation proximity assay; how it was run: as §1
[5] = Inhibition of Acinetobacter baumannii TrmD using S-[methyl-3H] adenosyl-L-methionine as substrate assessed as leucine-tRNA methylation after 1 hr by scintillation proximity assay
[6] = Selectivity ratio of IC50 for Escherichia coli TrmD to IC50 for Pseudomonas aeruginosa TrmD
[7] = Selectivity ratio of IC50 for Staphylococcus aureus TrmD to IC50 for Escherichia coli TrmD
Klebsiella pneumoniae = assay: Inhibition of Klebsiella pneumoniae TrmD using S-[methyl-3H] adenosyl-L-methionine as substrate assessed as leucine-tRNA methylation after 1 hr by scintillation proximity assay; how it was run: as §1
[8] = Selectivity ratio for Escherichia coli TrmD over human SET7/9
[9] = Inhibition of Pseudomonas aeruginosa TrmD using S-[methyl-3H] adenosyl-L-methionine as substrate assessed as leucine-tRNA methylation after 1 hr by scintillation proximity assay; how it was run: as §1
[10] = Dissociation constant, pKa of the compound; type: physicochemical
[11] = target: Protein arginine N-methyltransferase 1 (Homo sapiens) (UniProt Q99873); assay: Inhibition of human PRMT1 at 20 uM relative to control
Chain of Protein arginine N-methyltransferase 1 (Homo sapiens) (Q99873 whole entry, looked up): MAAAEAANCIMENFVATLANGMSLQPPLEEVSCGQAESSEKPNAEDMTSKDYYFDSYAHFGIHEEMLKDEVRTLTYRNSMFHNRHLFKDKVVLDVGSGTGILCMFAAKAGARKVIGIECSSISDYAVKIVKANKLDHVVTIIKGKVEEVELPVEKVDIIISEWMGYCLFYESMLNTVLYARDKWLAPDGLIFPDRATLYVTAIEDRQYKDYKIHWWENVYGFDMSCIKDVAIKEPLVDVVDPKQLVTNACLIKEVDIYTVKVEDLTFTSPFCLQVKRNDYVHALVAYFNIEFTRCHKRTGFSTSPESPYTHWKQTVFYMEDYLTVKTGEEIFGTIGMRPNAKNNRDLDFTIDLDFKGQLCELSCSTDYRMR

[12] = Selectivity ratio for Escherichia coli TrmD over human PRMT1
[13] = target: T1, Histone-lysine N-methyltransferase SETD7 (Homo sapiens); assay: Inhibition of human SET7/9 at 20 uM relative to control
Haemophilus influenzae = assay: Antibacterial activity against recombinant Haemophilus influenzae harboring acrB::cap mutant assessed as growth inhibition by broth microdilution method; type: functional

SMILES	inhibition [1]	IC50 [2] [µM]	IC50 [3] [µM]	IC50 [4] [µM]	IC50 [5] [µM]	Ratio IC50 [6]	Ratio IC50 [7]	IC50 (Klebsiella pneumoniae) [µM]	Selectivity ratio [8]	IC50 [9] [µM]	pKa [10]	inhibition [11] [%]	Selectivity ratio [12]	inhibition [13] [%]	MIC (Haemophilus influenzae) [µM]
Nc1ncnc2c1ncn2[C@@H]1O[C@H](C[C@@H](N)CC[C@H](N)C(=O)O)[C@@H](O)[C@H]1O [SINEFUNGIN]	Active	160	11	1.9											
O=C(NCc1ccc(CNCc2ncc[nH]2)cc1)c1csc2nc[nH]c(=O)c12		8.2	0.52	1.5	0.23	10	5	0.31	50	0.067	6.5	< 10	50	< 10	
O=C(NCc1ccc(CN2CCC(O)C2)cc1)c1csc2nc[nH]c(=O)c12 (stereo not drawn)		4.4	0.42	0.37					50			< 10	50	< 10	3.1
NCc1ccc(CNC(=O)c2csc3nc[nH]c(=O)c23)cc1		4.3	0.91	0.56	0.61	10	5	0.83	50	0.098	14.4	< 10	50	< 10	
